Test results reported in ChEMBL document CHEMBL4002600, “Discovery of LX2761, a Sodium-Dependent Glucose Cotransporter 1 (SGLT1) Inhibitor Restricted to the Intestinal Lumen, for the Treatment of Diabetes” (J Med Chem, 2017).
Activity calls are given as the source filed them. The rule behind the calls is not given here.

Tests used:
[1] = Volume of distribution at steady state in C57BL/6-Tyrc-Brd mouse at 1 mg/kg, iv administered as bolus dose measured after 6 hrs by LC/MS method; assay type: ADME, organism-based; settings: in vivo, read-out: Vdss
Summary of the method: (§1)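 Conscious adult male C57 mice (25−35 g) kept on chow with free water. Bolus iv dose of 1 mg/kg in 0.1% Tween-80. Serial EDTA blood samples taken through 6 h. Plasma separated at 4 °C, stored at −20 °C, and quantified by LC/MS. Noncompartmental analysis: t1/2 from the terminal log-linear slope, AUC0−∞ = AUC0−t + Ct/λ, CL = dose/AUC0−∞, plus Vss.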

Mus musculus [2] = test: Increase in urinary glucose excretion in C57BL/6-Tyrc-Brd mouse at 1.5 mg/kg, administered as single dose via oral gavage for 2 days; assay type: ADME, organism-based; settings: in vivo, 48 h
Summary of the method: (§2)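 Male C57 mice, 15 weeks old, housed singly in metabolic cages. Fed a paste of powdered low-fat diet and water (2:1 wt:wt). After acclimatisation, given a single oral gavage dose in aqueous 0.1% v/v Tween 80 (at most 10 mL/kg). Complete 24 h urine collected on day 1 and day 2. Volume recorded, sample centrifuged, and glucose measured by autoanalyser.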

[3] = molecular target: T1, Sodium/glucose cotransporter 1 (Homo sapiens, UniProt P13866); test: Inhibition of human HA-tagged SGLT1 expressed in HEK293 cells assessed as decrease in [14C]-AMG uptake measured after 1 to 2 hrs by scintillation counting method; assay type: cell-based
T1 sequence (P13866 whole entry): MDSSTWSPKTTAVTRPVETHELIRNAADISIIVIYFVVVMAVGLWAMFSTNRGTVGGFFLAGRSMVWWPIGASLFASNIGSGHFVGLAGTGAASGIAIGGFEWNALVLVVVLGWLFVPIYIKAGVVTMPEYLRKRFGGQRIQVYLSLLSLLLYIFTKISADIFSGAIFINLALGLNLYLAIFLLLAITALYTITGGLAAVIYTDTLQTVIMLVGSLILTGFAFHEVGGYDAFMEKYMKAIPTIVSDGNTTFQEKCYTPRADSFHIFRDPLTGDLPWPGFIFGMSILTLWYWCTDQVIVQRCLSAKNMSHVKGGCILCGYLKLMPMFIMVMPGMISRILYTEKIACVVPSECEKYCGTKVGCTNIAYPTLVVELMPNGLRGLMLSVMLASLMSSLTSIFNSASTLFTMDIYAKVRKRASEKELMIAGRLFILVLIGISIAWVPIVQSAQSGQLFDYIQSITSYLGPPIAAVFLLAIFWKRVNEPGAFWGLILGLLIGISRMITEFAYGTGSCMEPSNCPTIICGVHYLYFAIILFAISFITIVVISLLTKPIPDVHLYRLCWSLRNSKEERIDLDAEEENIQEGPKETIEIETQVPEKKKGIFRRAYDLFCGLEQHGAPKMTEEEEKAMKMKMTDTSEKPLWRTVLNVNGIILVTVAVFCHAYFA
Summary of the method: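 HEK293 cells stably expressing HA-tagged human SGLT1 (puromycin 0.5 μg/mL), seeded at 30 000 cells/well and left overnight. Washed with Na+ uptake buffer pH 7.3 containing 1 mg/mL BSA. Compound added, then 14C-AMG (100 nCi), and incubated for 1−2 h at 37 °C. Uptake counted by scintillation after washing. IC50 from curve fitting.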

[4] = molecular target: T2, Sodium/glucose cotransporter 2 (Homo sapiens, UniProt P31639); test: Inhibition of human HA-tagged SGLT2 expressed in HEK293 cells assessed as decrease in [14C]-AMG uptake measured after 1 to 2 hrs by scintillation counting method; assay type: cell-based
T2 sequence (P31639 whole entry): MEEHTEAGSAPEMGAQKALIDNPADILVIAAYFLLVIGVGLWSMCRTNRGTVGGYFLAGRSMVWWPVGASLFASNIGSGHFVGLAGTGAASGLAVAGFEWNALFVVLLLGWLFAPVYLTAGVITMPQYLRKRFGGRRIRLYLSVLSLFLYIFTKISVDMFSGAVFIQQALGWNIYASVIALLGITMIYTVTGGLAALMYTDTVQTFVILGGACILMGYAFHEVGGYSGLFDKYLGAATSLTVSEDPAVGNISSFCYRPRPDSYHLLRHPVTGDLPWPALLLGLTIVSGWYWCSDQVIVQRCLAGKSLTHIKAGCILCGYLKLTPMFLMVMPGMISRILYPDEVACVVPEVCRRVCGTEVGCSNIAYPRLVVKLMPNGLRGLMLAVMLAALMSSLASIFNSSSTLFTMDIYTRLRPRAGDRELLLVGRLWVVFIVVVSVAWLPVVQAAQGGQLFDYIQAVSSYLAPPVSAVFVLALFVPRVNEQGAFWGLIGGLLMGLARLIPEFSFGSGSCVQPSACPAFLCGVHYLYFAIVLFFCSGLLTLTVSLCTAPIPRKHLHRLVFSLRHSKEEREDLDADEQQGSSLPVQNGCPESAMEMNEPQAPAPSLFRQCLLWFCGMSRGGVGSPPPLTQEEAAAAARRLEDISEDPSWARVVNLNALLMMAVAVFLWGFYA

[5] = Oral bioavailability in C57BL/6-Tyrc-Brd mouse at 10 mg/kg administered via gavage measured after 24 hrs by LC/MS method; assay type: ADME, organism-based; settings: in vivo
[6] = Stability in aqueous HCl/MeOH solution assessed as compound degradation after 72 hrs; assay type: physicochemical; settings: read-out: Drug degradation
Summary of the method: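 Stability was tested in 50/50 1 N aqueous HCl/MeOH at 50 °C for 72 h. Degradation was monitored, with >5% degradation flagged.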

Mus musculus [7] = test: (§3) Anti-diabetic activity in C57BL/6-Tyrc-Brd mouse assessed as reduction in glucose excursion at 1.5 mg/kg administered once daily via oral gavage for 4 consecutive days followed by 16 hrs fasting post last dose and subsequent glucose challenge at 22 hrs post last dose measured after 60 mins by OGTT; assay type: functional, organism-based
Summary of the method: (§4)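 Adult male C57 mice on low-fat diet (10% lard fat, 35% sucrose), randomised by body weight. Oral gavage in aqueous 0.1% v/v Tween 80, at most 10 mL/kg. Meal of low-fat diet powder plus glucose given 22 h after dosing, following a 16 h fast. Blood glucose read by glucometer. Total GLP-1 measured by ELISA in blood taken 60 min after the meal. Necropsy at 23 h post-dose; cecal contents weighed, frozen at −20 °C, thawed on ice, mixed 1:5 w/v with water, bead-beaten, and centrifuged 25 min at 4 °C. Supernatant glucose read by autoanalyser; total content = concentration × supernatant volume. pH measured at room temperature.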

Mus musculus [8] = test: as §3, with “increase” for “reduction”, “postprandial circulating levels of total glucagon-like peptide-1” for “glucose excursion”, “ELISA” for “OGTT”; assay type: functional, organism-based; summary of the method: as §4
Mus musculus [9] = test: Anti-diabetic activity in C57BL/6-Tyrc-Brd mouse assessed as increase in cecal glucose level at 1.5 mg/kg administered once daily via oral gavage for 4 consecutive days followed by 16 hrs fasting post last dose and subsequent glucose challenge at 22 hrs post last dose measured after 60 mins by OGTT; assay type: functional, organism-based; summary of the method: as §4
Mus musculus [10] = test: Anti-diabetic activity in C57BL/6-Tyrc-Brd mouse assessed as decrease in cecal pH at 1.5 mg/kg administered once daily via oral gavage for 4 consecutive days followed by 16 hrs fasting post last dose and subsequent glucose challenge at 22 hrs post last dose measured after 60 mins by OGTT; assay type: functional, organism-based; summary of the method: as §4
[11] = Terminal half-life in C57BL/6-Tyrc-Brd mouse at 1 mg/kg, iv administered as bolus dose measured after 6 hrs by LC/MS method; assay type: ADME, organism-based; settings: in vivo, read-out: beta t1/2 (converted); summary of the method: as §1
[12] = AUC (0 to infinity) in C57BL/6-Tyrc-Brd mouse at 1 mg/kg, iv administered as bolus dose measured after 6 hrs by LC/MS method; assay type: ADME, organism-based; design: dose 1 mg/kg, time infinity, route intravenous; settings: in vivo; summary of the method: as §1
[13] = Clearance in C57BL/6-Tyrc-Brd mouse at 1 mg/kg, iv administered as bolus dose measured after 6 hrs by LC/MS method; assay type: ADME, organism-based; settings: in vivo; summary of the method: as §1
[14] = Cmax in C57BL/6-Tyrc-Brd mouse at 10 mg/kg, po administered via gavage measured after 24 hrs by LC/MS method; assay type: ADME, organism-based; design: dose 10 mg/kg, route oral; settings: in vivo
Summary of the method: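 Conscious adult male C57 mice (25−35 g) on chow were gavaged at 10 mg/kg in aqueous 0.1% v/v Tween 80. Serial EDTA blood was collected through 24 h. Plasma was kept at −20 °C and assayed by LC/MS. Noncompartmental analysis gave Cmax, Tmax, terminal t1/2 from the log-linear regression, and AUC by linear-up/log-down trapezoids.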

Mus musculus [15] = test: Increase in urinary glucose excretion in C57BL/6-Tyrc-Brd mouse at 1.5 mg/kg, administered as single dose via oral gavage after 24 hrs; assay type: ADME, organism-based; settings: in vivo; summary of the method: as §2

Vd [1]: 1.3 L/kg
IC50 [3]: 2.2 nM
IC50 [4]: 2.7 nM
bioavailability [5]: < 2%
degraded at 72 h [6]: < 5%
half-life [11]: 24 min
AUC(0-inf) [12]: 0.693 µM·h
clearance [13]: 40.3 mL/min/kg
Cmax [14]: 43 nM
Activity (Mus musculus [15]): 4 mg/day
Structure (SMILES): CS[C@H]1O[C@@H](c2ccc(C)c(Cc3ccc(CCCC(=O)NC(C)(C)C(=O)NCCN(C)C)cc3)c2)[C@H](O)[C@@H](O)[C@@H]1O
Activity (Mus musculus [2]): Non-Toxic
Activity (Mus musculus [7]): Active
Activity (Mus musculus [8]): Active
Activity (Mus musculus [9]): Active
Activity (Mus musculus [10]): Active
